Values after ≈ are worked out from the molar mass of the structure shown. Active and inactive are the calls of the source. No cut-off for these calls is given here.
Assays:
[1] = test system: Aspergillus fumigatus; test: Antifungal activity against Aspergillus fumigatus at 50 ug/ml; assay type: functional, organism-based
[2] = test system: Pseudomonas aeruginosa; test: Antibacterial activity against Pseudomonas aeruginosa ATCC BAA-427 at 50 ug/ml; assay type: functional, organism-based
[3] = test system: Candida albicans; test: Antifungal activity against Candida albicans at 50 ug/ml; assay type: functional, organism-based
[4] = Mean residence time in Sprague-Dawley rat at 10 mg/kg, po; assay type: ADME, organism-based; set-up: dose 10 mg/kg, route oral; conditions: in vivo
How it was run: (§1)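 Male Sprague–Dawley rats (250 ± 25 g) each received a single oral dose of 10 mg/kg or an intravenous dose of 1 mg/kg. Plasma concentration–time profiles were obtained with three rats per time point. Parameters were calculated with a two-compartmental model, and values are averages of three rats. Cmax is given as mean ± SEM.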

[5] = test system: Mycobacterium tuberculosis H37Rv; test: Inhibition of Mycobacterium tuberculosis H37Rv ATP synthase assessed as reduction in total ATP content at 50 ug/ml after 18 hrs by bead-vortexing settling method
How it was run: (§2)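 H37Rv was declumped by bead-vortexing and settling, adjusted to McFarland 1, then diluted 100-fold. Portions of 1 mL in tubes with 0.5 mm glass beads were exposed to compound for 18 h at 37 °C. Samples were heated 8–10 min, chilled on ice, and bead-beater lysed. Cleared lysate ATP was measured by luciferase assay.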

[6] = test system: Mycobacterium tuberculosis; test: Antimycobacterial activity against Mycobacterium tuberculosis H37Rv infected in mouse chronic TB model assessed as log reduction in lungs at 173 umol/kg administered via esophageal cannula 6 times a week for 4 weeks relative to untreated control; assay type: functional
[7] = Oral bioavailability in Sprague-Dawley rat at 10 mg/kg; assay type: ADME, organism-based; conditions: in vivo; how it was run: as §1
[8] = test system: Mycobacterium tuberculosis H37Rv; test: Inhibition of Mycobacterium tuberculosis H37Rv ATP synthase assessed as reduction in total ATP content at 12.5 ug/ml after 18 hrs by bead-vortexing settling method; how it was run: as §2
[9] = test system: Trichophyton mentagrophytes; test: Antifungal activity against Trichophyton mentagrophytes at 50 ug/ml; assay type: functional, organism-based
[10] = Cmax in Sprague-Dawley rat at 10 mg/kg, po; assay type: ADME, organism-based; set-up: dose 10 mg/kg, route oral; conditions: in vivo; how it was run: as §1
[11] = test system: Rattus norvegicus; test: Volume of distribution at steady state in Sprague-Dawley rat at 10 mg/kg, po; assay type: ADME, organism-based; set-up: dose 10 mg/kg, route oral; conditions: in vivo; how it was run: as §1
[12] = test system: Mycobacterium tuberculosis; test: Bactericidal activity against non-replicating Mycobacterium tuberculosis H37Rv Wayne model under hypoxic/oxygen depleted conditions assessed as log reduction after 4 days by serial dilution assay; assay type: functional
How it was run: (§3)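 Wayne hypoxia model. A mid-log 7H9 culture was diluted to about 10^5 cfu/mL, and 10 mL was sealed in 20 mL headspace vials. Vials were stirred slowly at 37 °C for 20–22 days, until methylene blue indicator (1.5 µg/mL) decolorized. Drug was then injected through the septum, and vials were incubated 4 more days at 37 °C. Tests were run in duplicate, with CFU counted on 7H10 agar plates.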

[13] = test system: Mycobacterium tuberculosis; test: Antimycobacterial activity against Mycobacterium tuberculosis H37Rv infected in mouse chronic TB model assessed as log reduction in lungs at 87 umol/kg administered via esophageal cannula 6 times a week for 4 weeks relative to untreated control; assay type: functional
[14] = test system: Candida parapsilosis; test: Antifungal activity against Candida parapsilosis ATCC 22019 at 50 ug/ml; assay type: functional, organism-based
[15] = Elimination half life in Sprague-Dawley rat at 10 mg/kg, po; assay type: ADME, organism-based; set-up: dose 10 mg/kg, route oral; conditions: in vivo, read-out: beta t1/2 (converted); how it was run: as §1
[16] = test system: Mycobacterium tuberculosis; test: Antimycobacterial activity against Mycobacterium tuberculosis H37Rv after 4 weeks by agar dilution assay; assay type: functional
How it was run: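 Agar dilution method. DMSO stocks (5 mg/mL) were serially diluted in DMSO, and 0.1 mL of each was mixed into 1.9 mL Middlebrook 7H10 agar with OADC and set as slants. Each tube received about 10^5 bacilli from a 3-week Lowenstein–Jensen culture suspended in saline with 0.05% Tween-80. Tubes were incubated at 37 °C for 4 weeks. MIC was the lowest concentration with no visible growth.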

[17] = test system: Rattus norvegicus; test: Clearance in Sprague-Dawley rat at 10 mg/kg, po; assay type: ADME, organism-based; set-up: dose 10 mg/kg, route oral; conditions: in vivo; how it was run: as §1
[18] = Inhibition of Mycobacterium smegmatis TMC 607 ATP synthase incubated for 10 mins prior to NADH addition measured after 1 hr by luminescence assay; set-up: species or system Mycolicibacterium smegmatis; conditions: read-out: IC50
[19] = test system: Rattus norvegicus; test: AUC in Sprague-Dawley rat at 10 mg/kg, po; assay type: ADME, organism-based, Plasma; set-up: dose 10 mg/kg, route oral; conditions: in vivo; how it was run: as §1
[20] = test system: Klebsiella pneumoniae; test: Antibacterial activity against Klebsiella pneumoniae ATCC 27736 at 50 ug/ml; assay type: functional, organism-based
[21] = Selectivity ratio of IC50 for Mycobacterium smegmatis TMC 607 ATP synthase to IC50 for Swiss mouse liver ATP synthase
[22] = Cmax in Sprague-Dawley rat at 1 mg/kg, iv; assay type: ADME, organism-based; set-up: dose 1 mg/kg, route intravenous; conditions: in vivo; how it was run: as §1
[23] = Tmax in Sprague-Dawley rat at 1 mg/kg, iv; assay type: ADME, organism-based; set-up: dose 1 mg/kg, route intravenous; conditions: in vivo; how it was run: as §1
[24] = test system: Sporothrix schenckii; test: Antifungal activity against Sporothrix schenckii at 50 ug/ml; assay type: functional, organism-based
[25] = test system: Escherichia coli; test: Antibacterial activity against Escherichia coli ATCC 9637 at 50 ug/ml; assay type: functional, organism-based
[26] = test system: Mycobacterium tuberculosis; test: Antimycobacterial activity against Mycobacterium tuberculosis H37Rv infected in mouse chronic TB model assessed as log reduction in spleen at 87 umol/kg administered via esophageal cannula 6 times a week for 4 weeks relative to untreated control; assay type: functional
[27] = test system: Mycobacterium tuberculosis; test: Antimycobacterial activity against Mycobacterium tuberculosis H37Rv infected in mouse chronic TB model assessed as survival rate at 87 umol/kg administered via esophageal cannula 6 times a week for 4 weeks relative to untreated control; assay type: functional
How it was run: (§4)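 Male Balb/C mice (8–10 weeks, 18–20 g), ten per group, were infected intravenously with 5 × 10^6 CFU H37Rv in 0.2 mL. Dosing by gavage began on day 1, six times weekly for 4 weeks, with the last dose on day 28. Survival was followed to day 30. Survivors were sacrificed on day 30, and lung and spleen homogenates were plated on 7H10/OADC at 37 °C for 4–6 weeks. Results were compared with an untreated infected group.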

[28] = test system: Staphylococcus aureus; test: Antibacterial activity against Staphylococcus aureus ATCC 25923 at 50 ug/ml; assay type: functional, organism-based
[29] = test system: Cryptococcus neoformans; test: Antifungal activity against Cryptococcus neoformans at 50 ug/ml; assay type: functional, organism-based
[30] = test system: Mycobacterium tuberculosis; test: Bactericidal activity against non-replicating Mycobacterium tuberculosis H37Rv Wayne model under hypoxic/oxygen depleted conditions assessed as log reduction at 10 ug/ml after 4 days by serial dilution assay; assay type: functional; how it was run: as §3
[31] = AUC in Sprague-Dawley rat at 1 mg/kg, iv; assay type: ADME, organism-based; set-up: dose 1 mg/kg, route intravenous; conditions: plasma; how it was run: as §1
[32] = test system: Mycobacterium tuberculosis; test: Bactericidal activity against non-replicating Mycobacterium tuberculosis H37Rv Wayne model under hypoxic/oxygen depleted conditions assessed as log reduction at 100 ug/ml after 4 days by serial dilution assay; assay type: functional; how it was run: as §3
[33] = Elimination half life in Sprague-Dawley rat at 1 mg/kg, iv; assay type: ADME, organism-based; set-up: dose 1 mg/kg, route intravenous; conditions: in vivo, read-out: beta t1/2 (converted); how it was run: as §1
[34] = Tmax in Sprague-Dawley rat at 10 mg/kg, po; assay type: ADME, organism-based; set-up: dose 10 mg/kg, route oral; conditions: in vivo; how it was run: as §1
[35] = test system: Mycobacterium tuberculosis; test: Antimycobacterial activity against Mycobacterium tuberculosis H37Rv infected in mouse chronic TB model assessed as log reduction in spleen at 173 umol/kg administered via esophageal cannula 6 times a week for 4 weeks relative to untreated control; assay type: functional
[36] = test system: Mycobacterium tuberculosis; test: Antimycobacterial activity against Mycobacterium tuberculosis H37Rv infected in mouse chronic TB model assessed as survival rate at 173 umol/kg administered via esophageal cannula 6 times a week for 4 weeks relative to untreated control; assay type: functional; how it was run: as §4
[37] = Selectivity index, ratio of CC50 for African green monkey Vero cells to MIC100 for Mycobacterium tuberculosis H37Rv; assay type: toxicity, cell-based; conditions: read-out: Selectivity Index
How it was run: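 Selectivity index is CC50 from the Vero resazurin assay divided by the agar-dilution MIC against H37Rv.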

[38] = Volume of distribution at steady state in Sprague-Dawley rat at 1 mg/kg, iv; assay type: ADME, organism-based; set-up: dose 1 mg/kg, route intravenous; conditions: in vivo, read-out: Vdss; how it was run: as §1
[39] = Cytotoxicity against African green monkey Vero cells after 72 hrs yb resazurin assay; assay type: cell-based; conditions: chlorocebus sabaeus
How it was run: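 Vero cells were seeded overnight in RPMI with 10% heat-inactivated FBS at 37 °C, 5% CO2. Cells were exposed in triplicate to concentrations from 100 to 1.56 µg/mL for 72 h. Resazurin (0.1%) was then added for 4–5 h, and fluorescence was read at ex 530/em 590 nm. CC50 was derived from the fluorescence plot.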

[40] = Inhibition of Swiss mouse liver ATP synthase after 1 hr
How it was run: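 Liver mitochondria came from an overnight-fasted adult Swiss mouse, isolated by differential centrifugation in sucrose/Tris-MOPS/EGTA buffer pH 7.4 and assayed the same day. Mitochondria (100 µg) were stirred at room temperature with 100 µM compound in Tris/HCl, sucrose, 5 mM MgCl2 and 100 µM diadenosine pentaphosphate, pH 7.4. The reaction was started with 1 mM ADP, 20 mM Pi and 50 mM succinate, stopped after 1 h with EDTA-TCA, and ATP was read by luciferase.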

[41] = Clearance in Sprague-Dawley rat at 1 mg/kg, iv; assay type: ADME, organism-based; set-up: dose 1 mg/kg, route intravenous; conditions: in vivo; how it was run: as §1

SMILES: CCN(CC)Cc1cc(N(c2cc(C)nc3cc(Cl)ccc23)S(=O)(=O)c2cccc(Cl)c2Cl)ccc1O
- Activity [1]: inactive
- Activity [2]: inactive
- Activity [3]: inactive
- MRT [4]: 6.69 h
- inhibition [5]: 31%
- log10cfu [6]: 2.12
- bioavailability [7]: 1.72%
- inhibition [8]: 60%
- Activity [9]: inactive
- Cmax [10]: 616 ng/mL
- Vdss [11]: 0.41 L/kg
- MIC100 [12]: 3.12 µg/mL (≈ 5.39 µM)
- log10cfu [13]: 1
- Activity [14]: inactive
- half-life [15]: 4.2 h
- MIC100 [16]: 3.12 µg/mL (≈ 5.39 µM)
- CL [17]: 1 mL/min/kg
- IC50 [18]: 510 nM
- AUC [19]: 2813 ng·h/mL
- Activity [20]: inactive
- Ratio IC50 [21]: > 155
- Cmax [22]: 2420 ng/mL
- Tmax [23]: 5 min
- Activity [24]: inactive
- Activity [25]: inactive
- log10cfu [26]: 1
- Survival [27]: 40%
- Activity [28]: inactive
- Activity [29]: inactive
- log10CFU/ml [30]: 1.14
- AUC [31]: 16400 ng·h/mL
- log10CFU/ml [32]: 2.34
- half-life [33]: 8.84 h
- Tmax [34]: 0.5 h
- log10cfu [35]: 2.12
- Survival [36]: 60%
- selectivity ratio [37]: > 96
- Vd [38]: 0.84 L/kg
- CC50 at 72 h [39]: > 300 µg/mL
- IC50 [40]: > 100000 nM
- clearance [41]: 1.17 mL/min/kg
